# How the values were obtained:
# Pseudomonas aeruginosa = experiment: Antibacterial activity against Pseudomonas aeruginosa ATCC 27853 assessed as reduction in bacterial growth; format: functional
# Summary of the method: (§1)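 CLSI broth microdilution in cation-supplemented Mueller–Hinton broth II; overnight starter cultures (37 °C, shaking, 18–24 h) adjusted by OD600 to ~10^6 CFU/mL. Compounds dosed from DMSO stocks (10 mg/mL stock) as two-fold dilutions, 64–0.5 mg/L. Plates held 37 °C, 18–24 h. MIC = lowest concentration without visible growth. Three independent runs, each in duplicate.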
# Staphylococcus aureus [1] = experiment: Antibacterial activity against Staphylococcus aureus ATCC 29213 assessed as reduction in bacterial growth; format: functional; summary of the method: as §1
# Escherichia coli = experiment: Antibacterial activity against Escherichia coli ATCC 25922 assessed as reduction in bacterial growth; format: functional; summary of the method: as §1
# Klebsiella pneumoniae = experiment: Antibacterial activity against Klebsiella pneumoniae BAA-1705 assessed as reduction in bacterial growth; format: functional; summary of the method: as §1
# Acinetobacter baumannii = experiment: Antibacterial activity against Acinetobacter baumannii BAA-1605 assessed as reduction in bacterial growth; format: functional; summary of the method: as §1
# Staphylococcus aureus [2] = experiment: Antibacterial activity against vancomycin-resistant Staphylococcus aureus VRS 1 assessed as reduction in bacterial growth; format: functional
# Summary of the method: (§2)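 CLSI broth microdilution in cation-supplemented Mueller–Hinton broth II. Starter cultures were grown overnight at 37 °C with shaking from a single MHA colony, then diluted by OD600 to ~10^6 CFU/mL. Compounds came from 10 mg/mL DMSO stocks and were tested two-fold from 64 to 0.5 mg/L. Plates were incubated 37 °C for 18–24 h. MIC was taken as the lowest concentration with no visible growth. Three independent runs, each in duplicate.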
# Staphylococcus aureus [3] = experiment: Antibacterial activity against vancomycin-resistant Staphylococcus aureus VRS 4 assessed as reduction in bacterial growth; format: functional; summary of the method: as §2
# Enterococcus faecalis [4] = experiment: Antibacterial activity against vancomycin-susceptible Enterococcus faecalis NR 31885 assessed as inhibition of bacterial growth incubated for 18 to 24 hrs by broth microdilution assay; format: functional; conditions: time 18-24 hrs; summary of the method: as §1
# Staphylococcus aureus [5] = experiment: Antibacterial activity against vancomycin-resistant Staphylococcus aureus VRS 12 assessed as reduction in bacterial growth; format: functional; summary of the method: as §2
# Enterococcus faecalis [6] = experiment: Antibacterial activity against vancomycin-susceptible Enterococcus faecalis NR 31887 assessed as inhibition of bacterial growth incubated for 18 to 24 hrs by broth microdilution assay; format: functional; conditions: time 18-24 hrs; summary of the method: as §1
# Enterococcus faecalis [7] = experiment: Antibacterial activity against vancomycin-susceptible Enterococcus faecalis NR 31886 assessed as inhibition of bacterial growth incubated for 18 to 24 hrs by broth microdilution assay; format: functional; conditions: time 18-24 hrs; summary of the method: as §1
# Enterococcus faecalis [8] = experiment: Antibacterial activity against vancomycin-susceptible Enterococcus faecalis NR 31888 assessed as inhibition of bacterial growth incubated for 18 to 24 hrs by broth microdilution assay; format: functional; conditions: time 18-24 hrs; summary of the method: as §1
# Enterococcus faecalis [9] = experiment: Antibacterial activity against vancomycin-susceptible Enterococcus faecalis NR 31884 assessed as inhibition of bacterial growth incubated for 18 to 24 hrs by broth microdilution assay; format: functional; conditions: time 18-24 hrs; summary of the method: as §1
# Enterococcus faecium [10] = experiment: Antibacterial activity against vancomycin-resistant Enterococcus faecium NR 31903 assessed as inhibition of bacterial growth
# Enterococcus faecium [11] = experiment: Antibacterial activity against vancomycin-resistant Enterococcus faecium NR 31909 assessed as inhibition of bacterial growth
# Enterococcus faecium [12] = experiment: Antibacterial activity against vancomycin-resistant Enterococcus faecium NR 31912 assessed as inhibition of bacterial growth
# Staphylococcus aureus [13] = experiment: Antibacterial activity against methicilin-resistant Staphylococcus aureus NRS 193 assessed as reduction in bacterial growth; format: functional; summary of the method: as §2
# Staphylococcus aureus [14] = experiment: Antibacterial activity against methicilin-resistant Staphylococcus aureus NRS 198 assessed as reduction in bacterial growth; format: functional; summary of the method: as §2
# Staphylococcus aureus [15] = experiment: Antibacterial activity against methicilin-resistant Staphylococcus aureus NRS 191 assessed as reduction in bacterial growth; format: functional; summary of the method: as §2
# Staphylococcus aureus [16] = experiment: Antibacterial activity against methicilin-resistant Staphylococcus aureus NRS 186 assessed as reduction in bacterial growth; format: functional; summary of the method: as §2
# Staphylococcus aureus [17] = experiment: Antibacterial activity against methicilin-resistant Staphylococcus aureus NRS 194 assessed as reduction in bacterial growth; format: functional; summary of the method: as §2
# Staphylococcus aureus [18] = experiment: Antibacterial activity against methicilin-resistant Staphylococcus aureus NRS 192 assessed as reduction in bacterial growth; format: functional; summary of the method: as §2
# Staphylococcus aureus [19] = experiment: Antibacterial activity against methicilin-resistant Staphylococcus aureus NRS 129 assessed as reduction in bacterial growth; format: functional; summary of the method: as §2
# Staphylococcus aureus [20] = experiment: Antibacterial activity against methicilin-resistant Staphylococcus aureus NRS 100 assessed as reduction in bacterial growth; format: functional; summary of the method: as §2
# Staphylococcus aureus [21] = experiment: Antibacterial activity against methicilin-resistant Staphylococcus aureus NRS 119 assessed as reduction in bacterial growth; format: functional; summary of the method: as §2
SMILES,MIC (Pseudomonas aeruginosa) [µg/mL],MIC (Staphylococcus aureus [1]) [µg/mL],MIC (Escherichia coli) [µg/mL],MIC (Klebsiella pneumoniae) [µg/mL],MIC (Acinetobacter baumannii) [µg/mL],also measured
O=C1CS/C(=N/c2nc3ccccc3o2)N1,> 64,8,> 64,> 64,> 64,
CN[C@H](CC(C)C)C(=O)N[C@H]1C(=O)N[C@@H](CC(N)=O)C(=O)N[C@H]2C(=O)N[C@H]3C(=O)N[C@H](C(=O)N[C@H](C(=O)O)c4cc(O)cc(O)c4-c4cc3ccc4O)[C@H](O)c3ccc(c(Cl)c3)Oc3cc2cc(c3O[C@@H]2O[C@H](CO)[C@@H](O)[C@H](O)[C@H]2O[C@H]2C[C@](C)(N)[C@H](O)[C@H](C)O2)Oc2ccc(cc2Cl)[C@H]1O [VANCOMYCIN],,,,,,MIC (Staphylococcus aureus [2]): > 64 µg/mL; MIC (Staphylococcus aureus [3]): > 64 µg/mL; MIC (Enterococcus faecalis [4]): 2 µg/mL; MIC (Staphylococcus aureus [5]): > 64 µg/mL; MIC (Enterococcus faecalis [6]): 2 µg/mL; MIC (Enterococcus faecalis [7]): 2 µg/mL; MIC (Enterococcus faecalis [8]): 2 µg/mL; MIC (Enterococcus faecalis [9]): 2 µg/mL
O=C1N/C(=N\c2nc3ccccc3o2)S/C1=C\c1ccc(F)cc1,> 64,8,> 64,> 64,> 64,
O=C1N/C(=N\c2nc3ccccc3o2)S/C1=C\c1cccs1,> 64,16,> 64,> 64,> 64,
CN(C)c1ccc(O)c2c1C[C@H]1C[C@H]3[C@H](N(C)C)C(O)=C(C(N)=O)C(=O)[C@@]3(O)C(O)=C1C2=O [MINOCYCLINE],,,,,,MIC (Enterococcus faecium [10]): 8 µg/mL; MIC (Enterococcus faecalis [4]): 0.5 µg/mL; MIC (Enterococcus faecium [11]): 8 µg/mL; MIC (Enterococcus faecium [12]): 8 µg/mL; MIC (Enterococcus faecalis [6]): 8 µg/mL; MIC (Enterococcus faecalis [7]): 0.5 µg/mL; MIC (Enterococcus faecalis [8]): 0.5 µg/mL; MIC (Enterococcus faecalis [9]): 0.5 µg/mL
O=C1N/C(=N\c2nc3ccccc3o2)S/C1=C\c1ccccc1O,> 64,4,> 64,> 64,> 64,
C[C@@H](O)[C@H]1C(=O)N2C(C(=O)O)=C(S[C@@H]3CN[C@H](C(=O)N(C)C)C3)[C@H](C)[C@H]12 [MEROPENEM],,0.125,,,,MIC (Staphylococcus aureus [2]): 64 µg/mL; MIC (Staphylococcus aureus [13]): 64 µg/mL; MIC (Staphylococcus aureus [3]): 64 µg/mL; MIC (Staphylococcus aureus [14]): 64 µg/mL; MIC (Staphylococcus aureus [15]): 64 µg/mL; MIC (Staphylococcus aureus [5]): 8 µg/mL; MIC (Staphylococcus aureus [16]): 8 µg/mL; MIC (Staphylococcus aureus [17]): 1 µg/mL; MIC (Staphylococcus aureus [18]): 8 µg/mL; MIC (Staphylococcus aureus [19]): 4 µg/mL; MIC (Staphylococcus aureus [20]): 32 µg/mL; MIC (Staphylococcus aureus [21]): 64 µg/mL

# Continued, in another order:
MIC (Pseudomonas aeruginosa) [µg/mL],MIC (Staphylococcus aureus [1]) [µg/mL],MIC (Escherichia coli) [µg/mL],MIC (Klebsiella pneumoniae) [µg/mL],MIC (Acinetobacter baumannii) [µg/mL],SMILES,also measured
> 64,32,> 64,> 64,> 64,O=C1N/C(=N\c2nc3ccccc3o2)S/C1=C\c1ccc(Br)cc1,
> 64,> 64,> 64,> 64,> 64,CN(C)c1ccc(/C=C2\S/C(=N/c3nc4ccccc4o3)NC2=O)cc1,
> 64,4,> 64,> 64,> 64,O=C1N/C(=N\c2nc3ccccc3o2)S/C1=C\c1ccccc1,
> 64,4,> 64,> 64,> 64,COc1ccc(/C=C2\S/C(=N/c3nc4ccccc4o3)NC2=O)cc1O,
> 64,8,> 64,> 64,> 64,O=C1N/C(=N\c2nc3ccccc3o2)S/C1=C\c1ccccn1,
> 64,32,> 64,> 64,> 64,CSc1ccc(/C=C2\S/C(=N/c3nc4ccccc4o3)NC2=O)cc1,
> 64,8,> 64,> 64,> 64,O=C1N/C(=N\c2nc3ccccc3o2)S/C1=C\c1ccco1,

# From ChEMBL document CHEMBL5329174, “Discovery of benzoxazole-thiazolidinone hybrids as promising antibacterial agents against Staphylococcus aureus and Enterococcus species” (RSC Med Chem, 2023)
